Published values from different studies.

| SMILES | test system | conditions | Cmax |
| --- | --- | --- | --- |
| COc1cc(OC)c2nccc(N3CCc4c(cc(Cn5ccnc5)cc4-c4cn(C)nc4C(F)(F)F)C3=O)c2c1 | male CD-1 mouse, plasma | oral, 50 mg/kg | 19.7 µg/mL |
| CNCCN(C)c1cc(C#N)cc(CCc2cc(C)cc(N)n2)c1 | male BALB/c mouse, brain | oral, 10 mg/kg | 39.3 ng/g |
| CC(C)(O)c1cn(-c2ccc(-c3cc(F)c(CO)c(S(C)(=O)=O)c3)cc2)c(C(C)(C)c2cccc(F)c2Cl)n1 | male C57BL/6 mouse, serum | oral, 10 mg/kg | 1.9 µM |
| Cc1ccc2cncc(N3CCc4c(cc(Cn5ccnc5)cc4-c4cn(C)nc4C(F)(F)F)C3=O)c2c1 | male CD-1 mouse, plasma | oral, 50 mg/kg | 6.58 µg/mL |
| CC=Cc1ccc(O)c(OC)c1 | mouse, brain | intranasal, 100 mg/kg | 4340 ng/g |
| COc1cc2c(Nc3ccc(Cl)c(Cl)c3F)ncnc2cc1OC[C@@H]1C[C@@H]2CN(C)C[C@@H]2C1 | FVB mouse, brain | oral, 70 mg/kg, single dose | 7570 ng/g |
| COc1ccc(C(O)COc2ccc(-c3csc(-c4ccc(OCC(O)c5ccc(OC)c(OC)c5)cc4)n3)cc2)cc1OC (stereo not drawn) | C57BL/6 mouse, plasma | oral, 10 mg/kg | 1.76 µg/mL |
| NS(=O)(=O)c1ccc(-c2cc(Nc3ccc(OC(F)(F)F)cc3)ncn2)cc1 | male BALB/c mouse, plasma | oral, 20 mg/kg | 2 µg/mL |
| CCc1cc(OC)c2nccc(N3CCc4c(cc(Cn5ccnc5)cc4-c4cn(C)nc4C(F)(F)F)C3=O)c2c1 | male CD-1 mouse, plasma | oral, 50 mg/kg | 29 µg/mL |
| COc1ccc([C@@]23Oc4cc(OC)cc(OC)c4[C@]2(O)[C@H](O)[C@H](C(=O)N(C)C)[C@H]3c2ccccc2)cc1 | mouse, plasma | oral, 5 mg/kg | ~0.8 µM |
| CC[C@H](C)[C@@H]1NC(=O)[C@@](C)(NC(=O)[C@H](CCCNC(=N)N)NC(=O)[C@H](CC(C)C)NC(=O)[C@@H](NC(=O)[C@H](CCC(N)=O)NC(=O)[C@H](CC(C)C)NC(C)=O)[C@@H](C)O)CCCC=CCCC[C@@](C)(C(=O)N[C@@H](CC(C)C)C(=O)N[C@@H](Cc2ccc3ccccc3c2)C(N)=O)NC(=O)[C@H](CCCNC(=N)N)NC(=O)[C@H](CCC(N)=O)NC1=O | male BALB/c mouse, plasma | intravenous, 10 mg/kg | 86 µM |
| CNC(=O)[C@H](Cc1c[nH]cn1)NC(=O)CN(CCCc1ccccc1)CC(=O)O | male C57BL/6 mouse, plasma | intraperitoneal, 30 mg/kg | 11 µg/mL |
| CCc1ccc(Cc2cc([C@@H]3O[C@H](CO)[C@@H](O)[C@H](O)[C@H]3O)cc3c2CCC3)cc1 | male C57BL/6 mouse, plasma | oral, 3 mg/kg | 1.83 µg/mL |
| NC[C@@H]1O[C@H](O[C@H]2[C@@H](O)[C@H](O[C@@H]3[C@@H](O)[C@H](N)C[C@H](N)[C@H]3O[C@H]3O[C@H](CO)[C@@H](O)[C@H](O)[C@H]3N)O[C@@H]2CO)[C@H](N)[C@@H](O)[C@@H]1O | male BALB/c mouse, plasma | oral, 500 mg/kg | 0.69 µg/mL |
| Cc1c2c(n(-c3ccc(Cl)cc3Cl)c1-c1ccc(OS(=O)(=O)CCC(F)(F)F)cc1)CCN(N1CCCCC1)C2=O | mouse, plasma | oral, 6 µmol/kg, single dose | 0.48 µM |
| OC[C@H]1O[C@@H](c2ccc(Cl)c(Cc3ccc(O[C@H]4CCOC4)cc3)c2)[C@H](O)[C@@H](O)[C@@H]1O | CD-1 mouse, plasma | oral, 10 mg/kg | 2.46 µg/mL |
| CC(C)Oc1c(NC(=O)c2ccc(NC(=O)[C@H](CC(N)=O)NC(=O)c3ccc(NC(=O)c4ccc(C#N)cc4)cc3)cc2)ccc(C(=O)Nc2ccc(C(=O)O)cc2)c1O | male CD-1 mouse, plasma | subcutaneous, 5 mg/kg, single dose | 0.129 µg/mL |
| C=CC(=O)N1CC2CC(n3nc(-c4ccc(C(=O)Nc5ccccn5)cc4)c4c(N)ncnc43)CC2C1 (stereo not drawn) | SCID mouse, plasma | oral, 3 mg/kg | 0.703 µg/mL |
| COc1nc(-c2cc(C)c(N[C@@H](C)c3c(F)cc(F)cc3F)nn2)ccc1-n1cnc(C)c1 | male CD-1 mouse, plasma | intravenous, 1 mg/kg, single dose | 0.858 µg/mL |
| COc1cc(C(=O)N2CCC(N3CCN(C)CC3)CC2)ccc1Nc1ncc2c(n1)N(C)c1ccccc1C(=O)N2C | mouse, plasma | oral, 10 mg/kg | 1.62 µg/mL |
| CNC(=O)c1cc(Oc2ccc(NC(=O)Nc3ccc(Cl)c(C(F)(F)F)c3)c(F)c2)ccn1 | male mouse, plasma | oral, 10 mg/kg, single dose | 3.3 µg/mL |
| Cc1nc(-c2cnc(NC(C)C)n(C)c2=O)ccc1Oc1ccnc(-c2cnn(C)c2)c1 | female mouse, plasma | oral, 15 mg/kg, single dose | 9.36 µg/mL |
| CCc1cc(C(=O)NC)c2nccc(N3CCc4c(cc(Cn5ccnc5)cc4-c4cn(C)nc4C(F)(F)F)C3=O)c2c1 | male CD-1 mouse, plasma | oral, 150 mg/kg | 131 µg/mL |

| SMILES | test system | conditions | Cmax |
| --- | --- | --- | --- |
| COC(=O)CN(CCCc1ccccc1)CC(=O)N[C@@H](Cc1c[nH]cn1)c1nc(C)no1 | male C57BL/6 mouse, plasma | intraperitoneal, 30 mg/kg | 1 µg/mL |
| COc1nc(-c2cc(C)c(N[C@@H](C)c3ccc(F)cc3)nn2)ccc1-n1cnc(C)c1 | male CD-1 mouse, plasma | oral, 5 mg/kg, single dose | 1.53 µg/mL |
| Cn1cnc2c(F)c(Nc3ccc(Br)cc3Cl)c(C(=O)NOCCO)cc21 | nude mouse, liver | oral, 5 mg/kg, single dose, tumour-bearing | 1340 ng/g |
| CN1C(=O)c2ccccc2[S@+]([O-])c2ccc(C(=O)NCCc3cccs3)cc21 | male C57BL/6 mouse, brain | intraperitoneal, 30 mg/kg, single dose | 1720 ng/g |
| CN1CCC[C@H](CN2c3ccccc3Sc3ccccc32)C1.Cl | mouse, plasma | oral, 64 mg/kg, single dose | 1.18 µg/mL |
| CC(C)(O)c1cn(-c2ccc(-c3ccc(CO)c(S(C)(=O)=O)c3)cc2)c(Cc2ccccc2Cl)n1 | male C57BL/6 mouse, serum | oral, 10 mg/kg | 3.2 µM |
| CCn1ncc2c(Nc3ccc(OC(F)(F)F)cc3)ncnc21 | male BALB/c mouse, plasma | oral, 20 mg/kg | 0.263 µg/mL |
| CSc1cc(Oc2ccnc3[nH]c(=O)cnc23)ccc1NC(=O)Nc1cc(C(C)(C)C)nn1-c1ccccc1 | BALB/c mouse, plasma | intravenous, 2 mg/kg | 29.8 µM |
| Cc1nc2ccc(F)cc2n1-c1nc(N)c(F)c(Nc2ccc(C(F)(F)F)cc2)n1 | nude mouse, plasma | oral, 10 mg/kg | 1.16 µg/mL |
| NC1(C(=O)N[C@@H](CCO)c2ccc(Cl)cc2)CCN(c2ncnc3[nH]ccc23)CC1 | male Swiss mouse, plasma | intraperitoneal, 25 mg/kg, single dose | ~8 µM |
| CCOc1ccc(Cc2cc([C@@H]3O[C@H](CO)[C@@H](O)[C@H](O)[C@H]3O)ccc2Cl)cc1 | male C57BL/6 mouse, plasma | oral, 1 mg/kg | 0.207 µg/mL |
| COc1ccc2nccc(N3CCc4c(cc(Cn5ccnc5)cc4-c4cn(C)nc4C(F)(F)F)C3=O)c2c1 | male CD-1 mouse, plasma | oral, 10 mg/kg | 1.15 µg/mL |
| COc1nc(-c2cc(C)c(N[C@@H](C)c3cc(F)cc(F)c3)nn2)ccc1-n1cnc(C)c1 | male CD-1 mouse, plasma | oral, 5 mg/kg, single dose | 1.18 µg/mL |
| NC(=O)c1cc(Oc2ccc(NC(=O)Nc3ccc(Cl)c(C(F)(F)F)c3)c(F)c2)cc[n+]1[O-] | mouse, plasma | oral, 10 mg/kg, single dose | 0.0229 µg/mL |
| CC(C)N1Cc2cc(C(F)(F)F)ncc2C2=CN=C(NCc3c(F)ccc4c3CCO4)N3C=NC(C1=O)C23 (stereo not drawn) | male CD-1 mouse, plasma | oral, 10 mg/kg | 5.07 µg/mL |
| CS(=O)(=O)CCNCc1ccc(-c2ccc3ncnc(Nc4ccc(OCc5cccc(F)c5)c(Cl)c4)c3c2)o1 | nude mouse, plasma | oral, 100 mg/kg, single dose | 15.2 µg/mL |
| CC(C)(C)c1cc(NC(=O)Nc2ccc(Oc3ccnc4[nH]c(=O)cnc34)cc2F)n(-c2ccccc2)n1 | BALB/c mouse, plasma | intravenous, 2 mg/kg | 38.1 µM |
| Cc1ccc(NC(=O)c2ccc(CN3CCN(C)CC3)cc2)cc1Nc1nccc(-c2cncc(-c3oncc3C)c2)n1 | male C57BL/6 mouse, brain | oral, 100 mg/kg/day | 0.0981 µg/mL |
| Cc1c(C(=O)NN2CCCCC2)nn(-c2ccc(Cl)cc2Cl)c1-c1ccc(Cl)cc1 | mouse, plasma | oral, 20 µmol/kg, single dose | 1.05 µM |
| CC(C)(C)c1ccc(O)c(CN(Cc2cc(C(C)(C)C)ccc2O)C2CCC(NC(N)=O)CC2)c1 (stereo not drawn) | male C57BL/6 mouse, plasma | intraperitoneal, 10 mg/kg, single dose | 2.24 µg/mL |
| CC(=O)O[C@H]1C(=O)[C@@]2(C)[C@H]([C@H](OC(=O)c3ccccc3)[C@]3(O)C[C@H](OC(=O)[C@H](O)[C@@H](NC(=O)c4ccccc4)c4ccccc4)C(C)=C1C3(C)C)[C@]1(OC(C)=O)CO[C@@H]1C[C@@H]2O | SCID mouse, tumour | intraperitoneal, 10 mg/kg, single dose, tumour-bearing | 3700 ng/g |
| Cc1cc(Nc2ccc(S(F)(F)(F)(F)F)cc2)n2ncnc2n1 | male Swiss mouse, plasma | oral, 100 mg/kg, single dose | 59 µM |
